Test results taken from ChEMBL document CHEMBL2429734, “Expedient Synthesis of SMAMPs via Click Chemistry” (ACS Med Chem Lett, 2013).

Tests used:
[1] = Hemolytic activity in human RBC assessed as release of hamoglobin after 1 hr; type: ADME, cell-based, Erythrocyte; conditions: for HC50 at 1 h: human red blood cells
Summary of the method: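 Lysis of human erythrocytes measured. HC50 was taken as the lowest concentration causing 50% lysis of the red blood cells.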

Escherichia coli [2] = experiment: Antibacterial activity against Escherichia coli ATCC 25922 assessed as growth inhibition incubated for 30 mins prior to inoculation measured after 18 hrs by broth microdilution method in presence of 40% mouse serum; type: functional
Summary of the method: (§1)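 Hancock-modified CLSI microbroth dilution MIC run in the presence of 40% mouse serum against S. aureus ATCC 27660 or E. coli ATCC 25922. 40% was the highest serum level used because bacterial growth was impaired at higher percentages.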

Staphylococcus aureus [3] = experiment: Antibacterial activity against Staphylococcus aureus ATCC 27660 assessed as growth inhibition incubated for 30 mins prior to inoculation measured after 18 hrs by broth microdilution method in presence of 40% mouse serum; type: functional; summary of the method: as §1
Klebsiella pneumoniae = experiment: Antibacterial activity against Klebsiella pneumoniae ATCC 13883 assessed as growth inhibition after 18 hrs by broth microdilution method in absence of 40% mouse serum; type: functional; conditions: ATCC 13883, 18 h
Summary of the method: (§2)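 MIC determined by Hancock's method for cationic antimicrobial peptides, a slight modification of the CLSI microbroth dilution method, run in medium without mouse serum. Strains were S. aureus ATCC 27660, E. coli ATCC 25922, E. faecalis ATCC 29212, P. aeruginosa ATCC 10145 and K. pneumoniae ATCC 13883.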

Pseudomonas aeruginosa = experiment: Antibacterial activity against Pseudomonas aeruginosa ATCC 10145 assessed as growth inhibition after 18 hrs by broth microdilution method in absence of 40% mouse serum; type: functional; conditions: ATCC 10145, 18 h; summary of the method: as §2
Enterococcus faecalis = experiment: Antibacterial activity against Enterococcus faecalis ATCC 29212 assessed as growth inhibition after 18 hrs by broth microdilution method in absence of 40% mouse serum; type: functional; conditions: ATCC 29212, 18 h; summary of the method: as §2
Escherichia coli [4] = experiment: Antibacterial activity against Escherichia coli ATCC 25922 assessed as growth inhibition after 18 hrs by broth microdilution method in absence of 40% mouse serum; type: functional; conditions: ATCC 25922, 18 h; summary of the method: as §2
Staphylococcus aureus [5] = experiment: Antibacterial activity against Staphylococcus aureus ATCC 27660 assessed as growth inhibition after 18 hrs by broth microdilution method in absence of 40% mouse serum; type: functional; conditions: ATCC 27660, 18 h; summary of the method: as §2
[6] = Ratio of compound HC50 to pexiganan HC50 for human RBC; type: ADME, cell-based; conditions: erythrocyte
[7] = Selectivity ratio of HC50 for human RBC to MIC for Escherichia coli ATCC 25922; type: functional
[8] = Selectivity ratio of HC50 for human RBC to MIC for Staphylococcus aureus ATCC 27660; type: functional

Compound	MIC (Escherichia coli [2])	MIC (Staphylococcus aureus [3])	MIC (Klebsiella pneumoniae)	MIC (Pseudomonas aeruginosa)	MIC (Enterococcus faecalis)	MIC (Escherichia coli [4])	MIC (Staphylococcus aureus [5])	Ratio [6]	HC50 at 1 h [1]	HC50 ([1]; erythrocyte, 1 h)	Selectivity ratio [7]	Selectivity ratio [8]
NCCCOc1cc(OCCCN)cc(-c2ccc3ccc(-c4cc(OCCCN)cc(OCCCN)c4)cc3c2)c1.O=C(O)C(F)(F)F.O=C(O)C(F)(F)F.O=C(O)C(F)(F)F.O=C(O)C(F)(F)F	25 µg/mL	1.56 µg/mL	–	–	–	–	–	–	194 µg/mL	–	–	–
PEXIGANAN ACETATE	–	–	–	–	–	–	–	–	–	120 µg/mL	–	–
NCCCOc1cccc(-n2cc(-c3cccc(-c4cn(-c5cccc(OCCCN)c5)nn4)c3)nn2)c1.O=C(O)C(F)(F)F.O=C(O)C(F)(F)F	25 µg/mL	12.5 µg/mL	> 50 µg/mL	25 µg/mL	25 µg/mL	25 µg/mL	50 µg/mL	–	–	–	–	–
NCCCOc1cc(C#Cc2ccc3ccc(C#Cc4cc(OCCCN)cc(OCCCN)c4)cc3c2)cc(OCCCN)c1.O=C(O)C(F)(F)F.O=C(O)C(F)(F)F.O=C(O)C(F)(F)F.O=C(O)C(F)(F)F	12.5 µg/mL	3.13 µg/mL	–	–	–	–	–	–	3.4 µg/mL	–	–	–
NCCCOc1cccc(-n2cc(-c3ccc4ccc(-c5cn(-c6cccc(OCCCN)c6)nn5)cc4c3)nn2)c1.O=C(O)C(F)(F)F.O=C(O)C(F)(F)F	> 50 µg/mL	12.5 µg/mL	> 50 µg/mL	> 50 µg/mL	50 µg/mL	> 50 µg/mL	> 50 µg/mL	–	–	–	–	–

Further lines, with some results ahead:

MIC (Escherichia coli [2])	MIC (Staphylococcus aureus [3])	MIC (Klebsiella pneumoniae)	MIC (Pseudomonas aeruginosa)	MIC (Enterococcus faecalis)	MIC (Escherichia coli [4])	MIC (Staphylococcus aureus [5])	Ratio [6]	Compound	HC50 at 1 h [1]	HC50 ([1]; erythrocyte, 1 h)	Selectivity ratio [7]	Selectivity ratio [8]
6.25 µg/mL	0.39 µg/mL	50 µg/mL	> 50 µg/mL	25 µg/mL	> 50 µg/mL	12.5 µg/mL	–	NCCCOc1cc(OCCCN)cc(-n2cc(-c3ccc4ccc(-c5cn(-c6cc(OCCCN)cc(OCCCN)c6)nn5)cc4c3)nn2)c1.O=C(O)C(F)(F)F.O=C(O)C(F)(F)F.O=C(O)C(F)(F)F.O=C(O)C(F)(F)F	693 µg/mL	–	–	–
25 µg/mL	0.19 µg/mL	> 50 µg/mL	12.5 µg/mL	50 µg/mL	25 µg/mL	12.5 µg/mL	–	NCCCOc1cc(-n2cc(-c3ccc4ccc(-c5cn(-c6cc(OCCCN)c(OCCCN)c(OCCCN)c6)nn5)cc4c3)nn2)cc(OCCCN)c1OCCCN.O=C(O)C(F)(F)F.O=C(O)C(F)(F)F.O=C(O)C(F)(F)F.O=C(O)C(F)(F)F.O=C(O)C(F)(F)F.O=C(O)C(F)(F)F	828 µg/mL	–	–	–
25 µg/mL	0.39 µg/mL	> 50 µg/mL	50 µg/mL	25 µg/mL	50 µg/mL	12.5 µg/mL	–	NCCCOc1ccc(-n2cc(-c3ccc4ccc(-c5cn(-c6cc(OCCCN)c(OCCCN)c(OCCCN)c6)nn5)cc4c3)nn2)cc1OCCCN.O=C(O)C(F)(F)F.O=C(O)C(F)(F)F.O=C(O)C(F)(F)F.O=C(O)C(F)(F)F.O=C(O)C(F)(F)F	94 µg/mL	–	–	–
6.25 µg/mL	0.39 µg/mL	> 50 µg/mL	50 µg/mL	–	> 50 µg/mL	12.5 µg/mL	10	NCCCOc1ccc(-n2cc(-c3cccc(-c4cn(-c5ccc(OCCCN)c(OCCCN)c5)nn4)c3)nn2)cc1OCCCN.O=C(O)C(F)(F)F.O=C(O)C(F)(F)F.O=C(O)C(F)(F)F.O=C(O)C(F)(F)F	> 1000 µg/mL	–	> 160	> 2500
3.13 µg/mL	0.19 µg/mL	50 µg/mL	50 µg/mL	25 µg/mL	> 50 µg/mL	25 µg/mL	–	NCCCOc1ccc(-n2cc(-c3ccc4ccc(-c5cn(-c6ccc(OCCCN)c(OCCCN)c6)nn5)cc4c3)nn2)cc1OCCCN.O=C(O)C(F)(F)F.O=C(O)C(F)(F)F.O=C(O)C(F)(F)F.O=C(O)C(F)(F)F	81 µg/mL	–	–	–
12.5 µg/mL	0.39 µg/mL	> 50 µg/mL	25 µg/mL	50 µg/mL	> 50 µg/mL	25 µg/mL	–	NCCCOc1cc(OCCCN)cc(-n2cc(-c3ccc4c(ccc5cc(-c6cn(-c7cc(OCCCN)cc(OCCCN)c7)nn6)ccc54)c3)nn2)c1.O=C(O)C(F)(F)F.O=C(O)C(F)(F)F.O=C(O)C(F)(F)F.O=C(O)C(F)(F)F	109 µg/mL	–	–	–
